# A selection: hits, their analogues and other compounds. The true share with any hit is near 2.5%.
# Platelet DG rel: platelet dense granule release activity; actives 0.22% (n = 300,000); human platelet-rich plasma, SFLLRN dense granule ATP release, luminescence; inhibition, %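 (compounds screened at 7.5 µM in platelet-rich plasma)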;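 active = mean replicate score, as percent of positive control, at or above 50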
# TRPC6 inhibitor: blocks the mouse TRPC6 cation channel; Q61143; HEK293-TRPC6, membrane potential dye, ACh-evoked depolarization; stronger effect = lower value; B-score at 10 µM; actives 1.1% (n = 310,000);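 active = B-score under library mean minus 3 SD, initial fluorescence not abnormally high, positive integrated signal ratio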;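 also: B-score derived from integrated fluorescence ratio over the kinetic read; more negative B-score means stronger inhibition of depolarization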
# TRPC4 act: activators of mouse TRPC4 channel | Q9QUQ5 | HEK293 TRPC4beta/mu-opioid, Fluo4 calcium fluorescence; stronger effect = higher value | B-score at 10 µM | actives 0.49% (n = 310,000) | AID 2237;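 active = B-score above 5 SD of library B-scores, and initial fluorescence ratio not above library mean plus 5 SD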;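 also: positive B-score marks a calcium rise read as TRPC4 activation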
# Target sequence (Q9QUQ5 whole entry, looked up): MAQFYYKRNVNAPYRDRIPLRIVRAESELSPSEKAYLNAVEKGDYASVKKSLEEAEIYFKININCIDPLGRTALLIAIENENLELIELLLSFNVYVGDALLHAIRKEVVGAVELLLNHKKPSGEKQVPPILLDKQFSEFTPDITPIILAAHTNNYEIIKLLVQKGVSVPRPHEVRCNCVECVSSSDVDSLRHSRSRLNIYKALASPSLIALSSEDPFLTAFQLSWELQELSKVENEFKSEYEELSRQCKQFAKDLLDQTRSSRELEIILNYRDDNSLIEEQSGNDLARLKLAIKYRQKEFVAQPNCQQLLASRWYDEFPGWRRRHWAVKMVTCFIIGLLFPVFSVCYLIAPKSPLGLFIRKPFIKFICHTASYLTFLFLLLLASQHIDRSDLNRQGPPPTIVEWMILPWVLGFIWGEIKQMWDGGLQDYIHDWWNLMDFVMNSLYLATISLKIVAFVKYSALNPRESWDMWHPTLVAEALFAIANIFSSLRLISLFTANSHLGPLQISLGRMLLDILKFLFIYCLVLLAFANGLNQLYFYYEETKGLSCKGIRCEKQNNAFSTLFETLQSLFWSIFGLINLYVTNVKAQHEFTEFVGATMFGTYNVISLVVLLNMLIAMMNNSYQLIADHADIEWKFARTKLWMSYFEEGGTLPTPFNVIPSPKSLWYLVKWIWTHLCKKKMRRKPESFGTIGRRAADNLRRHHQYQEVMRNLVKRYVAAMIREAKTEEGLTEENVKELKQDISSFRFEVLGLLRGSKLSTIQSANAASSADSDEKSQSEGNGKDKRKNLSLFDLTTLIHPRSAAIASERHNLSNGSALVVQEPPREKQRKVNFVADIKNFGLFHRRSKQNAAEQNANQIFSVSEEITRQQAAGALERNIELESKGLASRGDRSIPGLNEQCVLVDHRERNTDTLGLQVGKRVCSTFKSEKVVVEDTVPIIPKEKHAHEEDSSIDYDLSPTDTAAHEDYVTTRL
#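 Assay system: HEK293 cells stably co-expressing mouse TRPC4beta and mu-opioid receptor / Timing: Fluo4 dye loading 45 min at room temperature, 110 s recording / Signal: Fluo4 calcium-sensitive dye fluorescence, kinetic, 1 Hz baseline / Read-out: integrated baseline-normalised fluorescence ratio, converted to per-well B score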
# TRPC4 potent: allosterically enhances the mouse TRPC4 cation channel | B-score at 10 µM | Q9QUQ5 | HEK293 TRPC4beta/mu-opioid, DAMGO EC20, Fluo-4 Ca2+ flux; stronger effect = higher value | actives 0.42% (n = 310,000);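 active = B-score of calcium response area above 5 SD of library B-scores, with initial fluorescence ratio within 5 SD of library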
# TRPC4 inh: blocks the mouse TRPC4 cation channel | Q9QUQ5 | HEK293 TRPC4beta/mu-opioid, DAMGO-evoked Fluo4 calcium flux; stronger effect = lower value | B-score at 10 µM | actives 0.39% (n = 300,000) | AID 2247;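 active = B-score over 3 SD under the library average, no early fluorescence shift, positive overall ratio signal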
#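 material = TRPC4beta/mu-opioid receptor HEK293 cell line | probe or stimulus = sequential submaximal and maximal DAMGO stimulation | compound dosing = one concentration per compound | measured by = Fluo4 Ca2+ flux fluorescence | evaluation = integrated fluorescence ratio relative to baseline, converted to per-well B score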
# TRPC6 activator: activators of mouse TRPC6 channel; Q61143; HEK293-TRPC6 membrane potential dye fluorescence; stronger effect = higher value; B-score at 10 µM; actives 0.13% (n = 310,000);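 active = B-score of the integrated fluorescence ratio above library mean plus 3 SD, and starting fluorescence ratio within library mean plus 5 SD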;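 also: higher score means more depolarization so channel activation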
# A number is an active result; - = inactive.
SMILES,Platelet DG rel,TRPC6 inhibitor,TRPC4 act,TRPC4 potent,TRPC4 inh,TRPC6 activator
CN1CCN(NC(=O)c2cccc(Br)c2)CC1,-,-,-,19,-,-
CN(Cc1cccc(Cl)c1)C(=O)C1CCN(C(=O)Nc2ccccc2)CC1,-,-,-,-,-,-
O=C(Cn1nnc(-c2ccccc2)n1)c1ccccc1,-,-,-,-,-,-
COCCCNC(=O)CN(CCc1ccccc1)S(=O)(=O)c1ccc(OC)cc1,-,-,-,-,-,-
Cc1ccc(-n2cc(CNC(C)Cn3cncn3)c(-c3ccc(F)cc3)n2)cc1 (configuration not stated),-,-,64,-,-,-
COc1ccc(C2CC2/C(=N/O)c2ccccc2)cc1 (configuration not stated),-,-,-,-,-8,-
Cc1cc(CN2CCCC(CO)(Cc3cccc(Cl)c3)C2)n[nH]1 (configuration not stated),-,-,-,-,-,-
O=S(=O)(NCCc1cn2ccccc2n1)c1ccc2c(c1)CCCC2,57,-,-,-,-,-
O=c1cc(N2CCCCC2)c(-c2ccccc2)nn1Cc1ccccc1Cl,-,-,-,14,-,-
COc1ccc(CCNC(=O)C2CCCN(c3ncnc4c3nc3n4CCCCC3)C2)c(OC)c1 (configuration not stated),-,-,-,-,-,-
COc1ccc(Cl)cc1N(CC(=O)NC1CC1)S(=O)(=O)c1ccc(C)c([N+](=O)[O-])c1,-,-,-,-,-,-
CCOc1ccc(S(=O)(=O)N2CCCC(C(=O)Nc3cc(C)cc(C)c3)C2)cc1 (configuration not stated),-,-,-,-,-,-
O=C1COc2ccc(N3C(=O)C=CC3=O)cc2N1,-,-,-,-,-7,-
COc1ccc(Sc2nc(-c3ccccc3)ncc2C(=O)O)cc1,-,-,-,-,-7,-
CN(C)CCCN(C(=O)c1ccc(C(=O)c2ccccc2)cc1)c1nc2cc3c(cc2s1)OCO3,-,-,-,-,-,-
CN1CCN(c2ccc(-c3ccc4ccccc4n3)cc2)CC1,79,-,-,-,-,-
CCOC(=O)c1cnc2c(C)cccc2c1NCCc1ccc(OC)c(OC)c1,-,-,-,-,-6,-
C=CCn1c(SCCN2CCOCC2)nc2c1c(=O)[nH]c(=O)n2C,-,-,-,23,-,-
Cc1cc(OCCN2CCCC2)ccc1[N+](=O)[O-],-,-,-,30,-,-
Cc1cc[n+](CC(=O)c2cccc([N+](=O)[O-])c2)c2ccccc12,-,-,-,-,-,-
CN1CCC(N(C)S(=O)(=O)c2ccc(NC(=O)COc3cccc(C(F)(F)F)c3)cc2)CC1,-,-,-,-,-,-
COc1ccccc1Nc1nc(NCCO)c2ccccc2n1,-,-,-,-,-,-
CCCC(=O)Nc1cccc2c1CCCC2,-,-,-,-,-,-
CNC(=S)NNC(=O)c1cccn(Cc2cccc(C(F)(F)F)c2)c1=O,-,-,-,25,-,-
COc1ccc(CNC(=O)CN(C)Cc2ccccc2F)cc1OC,-,-,-,-,-6,-
SMILES,Platelet DG rel,TRPC6 inhibitor,TRPC4 act,TRPC4 potent,TRPC4 inh,TRPC6 activator
CCS(=O)(=O)Nc1cccc(C2=NN(S(=O)(=O)c3ccc(C)cc3)C(c3ccco3)C2)c1 (configuration not stated),-,-,-,-,-,-
CC(C)(c1ccccc1)c1ccc(OCCCNCCO)cc1,-,-,-,-,-6,-
O=C(NCCn1cccn1)c1ccc(OC2CCN(CCc3ccccc3)CC2)cc1,-,-,66,-,-,-
CCCC(=O)N1CCCC(c2nc(-c3cccc(OC)c3)no2)C1 (configuration not stated),-,-,-,-,-,-
Cc1ccc(Nc2nc(N)nc(CCl)n2)c(C)c1,-,-,-,-,-,-
Cc1cc(NCC(c2ccccc2)c2ccccc2)n2ncnc2n1,-,-,-,-,-,-
Cc1csc2c(N3CCN(C(=S)Nc4ccc(C(F)(F)F)cc4)CC3)ncnc12,-,-,145,-,-,-
C=CCNC(=O)C(=O)NCC1CCCN1S(=O)(=O)c1cccs1 (configuration not stated),-,-,-,86,-,-
N#Cc1ccc(-c2nc3ccc(Br)cc3c(=O)n2O)cc1,-,-,-,-,-,-
Cc1ccc(-n2cccn2)c(CN2CCC(CO)(CCc3ccccc3)CC2)c1,-,-,56,-,-,-
Cc1ccc2sc(NNC(=O)C3=COCCO3)nc2c1C,-,-,-,-,-,-
CSCCNC(=O)c1ccc(OC2CCN(CCc3ccccc3)CC2)cc1,-,-,-,-,-6,-
CN=c1scc(-c2ccccc2F)n1/N=C/c1ccc(O)c(O)c1O,77.0,-,-,-,-,-
Cc1csc2c(N3CCN(C(=O)NC(C)(C)C)CC3)ncnc12,-,-,84,-,-,-
CC(C)C(NC(=O)c1ccc(F)cc1)C(=O)Nc1cccnc1 (configuration not stated),-,-,-,-,-,-
CN1CCN(C(=O)c2cccc(COc3cc(Cl)ccc3Cl)c2)CC1,-,-,-,-,-,-
O=C(CN1C2=NCCN2c2ccccc21)c1ccc2c(c1)OCO2,-,-,-,-,-,-
CCOC(=O)c1c(S(=O)(=O)NCC(=O)NCc2cccc(C)c2)c(C)n(C)c1C,-,-,-,-,-,-
CCC(C)(C)n1nnnc1C(c1ccncc1)N1CCC(Cc2ccccc2)CC1 (configuration not stated),-,-,-,-,-,-
CN(CC(=O)Nc1ccc(F)cc1)C(=O)COC(=O)C1CCN(c2ccc(C(F)(F)F)cn2)CC1,-,-,-,-,-5,-
COc1cc(C2NC(=S)NC(C)=C2C(=O)Nc2cc(C)cc(C)c2)ccc1O (configuration not stated),-,-,-,10,-,-
Cn1ccnc1C(=O)c1cc(SCC(=O)N2CCOCC2)nc2ccccc12,-,-,-,-,-,-
c1ccc(Cn2nnc3ccccc32)cc1,-,-,-,-,-,-
CNC(=S)NNC(=O)c1cccn(Cc2ccc(Cl)cc2Cl)c1=O,-,-,-,-,-,-
OCC1(Cc2ccccc2)CCCN(Cc2cnn(-c3ccccc3)c2)C1 (configuration not stated),-,-,-,-,-7,-
CCOC(=O)C1CCCN(C2CCN(Cc3nc(-c4ccccc4)no3)CC2)C1 (configuration not stated),-,-,-,-,-,-
